In one data set the target is DNA topoisomerase II (Homo sapiens, UniProt P11388+Q02880). Put plainly: Tested for inhibitory effect on topoisomerase-2 mediated DNA cleavage using super coiled pBR322 plasmid DNA. The class given is functional.
In data set [1] the test system is P388. Put plainly: The compound was tested for the cytotoxic activity against murine leukemia cells (P388). The class given is functional, cell-based. The conditions noted are these: Mus musculus. A digest of the protocol: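 The murine leukemia P388 cell line was used. Cytotoxicity was read out by a colorimetric tetrazolium–formazan assay.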
Data set [2] relates to MKN-45. The experiment in a line: Inhibitory activity against human stomach cancer cells MKN-45 in nude mice after intravenous dose.
In data set [3] the test system is MKN-45. Put plainly: Tested for cytotoxic activity against human stomach cancer cells (MKN-45). The class given is functional, cell-based. A digest of the protocol:
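The human stomach cancer MKN-45 cell line was used. Cytotoxicity was read out by a colorimetric tetrazolium–formazan assay and by sulforhodamine B dye staining.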

The species entered for another data set is Mus sp. Put plainly: Tested for toxicity in mice. It is filed as organism-based. The conditions noted are these: in vivo. A digest of the protocol:
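Nude mice bearing subcutaneous MKN-45 human stomach cancer flank xenografts; dosing intravenous five times/week for 2 weeks, starting once tumors reached 0.2 cm³ or larger. Toxicity expressed as LD₁₀, the approximate dose lethal to 10% of animals on this schedule.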

Another data set has as its target T1, DNA topoisomerase 1 (Homo sapiens, UniProt P11387).
T1 sequence (P11387 whole entry): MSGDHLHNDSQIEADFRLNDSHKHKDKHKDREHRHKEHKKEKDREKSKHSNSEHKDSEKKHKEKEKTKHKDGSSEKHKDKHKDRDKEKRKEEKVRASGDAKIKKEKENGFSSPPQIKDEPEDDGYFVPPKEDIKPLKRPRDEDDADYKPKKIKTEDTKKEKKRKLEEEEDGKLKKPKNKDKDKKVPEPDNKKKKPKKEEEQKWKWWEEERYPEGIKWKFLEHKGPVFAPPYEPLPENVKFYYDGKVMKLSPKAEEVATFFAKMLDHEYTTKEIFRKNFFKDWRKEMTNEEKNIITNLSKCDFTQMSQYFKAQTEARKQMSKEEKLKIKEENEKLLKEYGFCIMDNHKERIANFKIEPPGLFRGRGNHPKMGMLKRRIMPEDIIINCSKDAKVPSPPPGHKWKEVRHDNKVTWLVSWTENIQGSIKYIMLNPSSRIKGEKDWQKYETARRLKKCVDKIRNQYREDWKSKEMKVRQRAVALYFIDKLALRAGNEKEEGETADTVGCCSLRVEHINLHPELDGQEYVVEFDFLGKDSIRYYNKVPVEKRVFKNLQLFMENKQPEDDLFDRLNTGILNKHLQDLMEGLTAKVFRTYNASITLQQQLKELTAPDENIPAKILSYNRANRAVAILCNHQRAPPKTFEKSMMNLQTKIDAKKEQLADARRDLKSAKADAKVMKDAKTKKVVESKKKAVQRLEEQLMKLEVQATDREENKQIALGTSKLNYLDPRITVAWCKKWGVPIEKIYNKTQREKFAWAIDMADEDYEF
The experiment in a line: Inhibitory effect on topoisomerase-1 mediated DNA cleavage using supercoiled pBR322 plasmid DNA. It is filed as functional.

The target in the next data set is Protein kinase C (PKC). Put plainly: Inhibitory effect on protein kinase C using histone II-As as substrate. The class given is protein assay.
Data set [4] concerns MKN-45. The experiment in a line: Ratio of compound toxicity to that of anticancer activity against human stomach cancer cells MKN-45 in mice. It is filed as functional. A digest of the protocol: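 MKN-45 human stomach cancer cells were implanted subcutaneously in a side flank of nude mice. Dosing began once tumors reached 0.2 cm³ or larger and was given intravenously five times per week for 2 weeks. GID75 is the approximate dose giving 75% tumor growth inhibition. LD10 is the approximate 10% lethal dose on the same schedule. Safety margin is LD10/GID75.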

Data set [5] concerns P388. The experiment in a line: Compound was tested for the effect on the formation of protein-DNA complex in P388 cells investigated by the K+/SDS method. The class given is functional, Mus musculus. A digest of the protocol: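 Formation of topoisomerase–DNA (protein–DNA) complexes was measured in murine leukemia P388 cells by K+/SDS precipitation. Activity was reported as EC200.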

By EC50 is commonly meant the concentration at which the effect is half-maximal. As usually defined, the IC50 is the midpoint of a concentration-inhibition curve. For `O=C1c2c(c3c4ccc(O)cc4n([C@@H]4O[C@H](CO)[C@@H](O)[C@H]4O)c3c3[nH]c4cc(O)ccc4c23)C(=O)N1NC(CO)CO`, the figures for the concentration for a half-maximal effect (EC50) at DNA topoisomerase II and at DNA topoisomerase 1 were over 50 µM and 0.008 µM, respectively. Besides, the half-inhibitory concentration (IC50) in the data set with P388 [1] worked out at 0.0018 µM; in the data set on MKN-45 [3], 0.05 µM; at Protein kinase C (PKC), 20 µM. The compound also registered a GID75 in the data set with MKN-45 [2] of 290 mg m**-2. Also, the LD10 in the data set listed under Mus sp. came to 570 mg m**-2. The Saftey margin with MKN-45 [4] was 2. In the data set with P388 [5], this compound had an EC200 of 32 nM.
Turning to `O=C1c2c(c3c4ccc(O)cc4n([C@@H]4O[C@H](CO)[C@@H](O)[C@@H](O)[C@H]4O)c3c3[nH]c4cc(O)ccc4c23)C(=O)N1NC(CO)CO`, the concentration giving a half-maximal response (EC50) on DNA topoisomerase II was over 50 µM; at DNA topoisomerase 1, 0.026 µM. Also, the half-inhibitory concentration (IC50) was 0.013 µM with P388 [1], 0.033 µM with MKN-45 [3] and 17 µM against Protein kinase C (PKC). In addition, the GID75 with MKN-45 [2] amounted to 440 mg m**-2. In the data set listed under Mus sp., this compound gave an LD10 of 990 mg m**-2. Besides, the Saftey margin in the data set with MKN-45 [4] is 2.3. In the data set on P388 [5], this compound had an EC200 of 160 nM.
For `O=C1c2c(c3c4ccc(O)cc4n([C@@H]4O[C@H](CO)[C@@H](O)[C@H](O)[C@H]4O)c3c3[nH]c4cc(O)ccc4c23)C(=O)N1NC(CO)CO` [EDOTECARIN], the 50% effective concentration (EC50) on DNA topoisomerase II was over 50 µM; at DNA topoisomerase 1, 0.051 µM. For the same compound, the half-maximal inhibitory concentration (IC50) was 0.0015 µM with P388 [1], 0.0048 µM in the data set with MKN-45 [3] and 200 µM on Protein kinase C (PKC). This compound showed a GID75 with MKN-45 [2] of 45 mg m**-2. In the data set filed under Mus sp., this compound returned an LD10 of over 1600 mg m**-2. In addition, in the data set with MKN-45 [4], the Saftey margin is over 36. Moreover, the EC200 in the data set on P388 [5] amounted to 100 nM.
